Test [1] concerns the target T1, Hemoglobin HbA (Homo sapiens) (UniProt P69905+P68871). In words: Affinity towards oxygen by hemoglobin after modification by compound. Type of test: functional.
Test [2] deals with T1, Hemoglobin HbA (Homo sapiens). As to the kind of experiment: Ratio of compound modified hemoglobin aggregation […]. It is filed as functional.
For test [3] the target is unchanged. As to the kind of experiment: Inhibition of sickle hemoglobin aggregation using standard saturation solubility (CSAT) assay. It is filed as functional. In short, it runs like this:
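Saturation solubility (Csat) of deoxy HbS or inhibitor-modified HbS in 50 mM phosphate, pH 7.0. CO is removed by photodissociation under oxygen. HbSO2 at 35 g/dL is deoxygenated on ice with 0.9 M sodium dithionite solution, then centrifuged 1 h at 30 °C. Supernatant Hb is measured spectrophotometrically, and activity is expressed as the solubility increase over the unmodified HbS control.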

For test [4], the target named is Hemoglobin subunit alpha (Homo sapiens) (UniProt P69905). As to the kind of experiment: Percent modification of human Hemoglobin alpha (100 uM) after 3h of incubation. An outline of the steps:
(§1)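 HbA·CO at 100 μM final (tetramer) reacted with isothiocyanate at a 2:1 compound:Hb molar ratio in 50 mM ammonium acetate, pH 7.3, with 2% DMSO or buffer alone, for 3 h at 37 °C. An aliquot was diluted in acetonitrile/water with 0.2% formic acid and analysed by electrospray MS to give percent modified α- and β-subunit. Some compounds were run in triplicate.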

For test [5], the target named is Hemoglobin subunit beta (Homo sapiens) (UniProt P68871). As to the kind of experiment: Percent modification of human Hemoglobin beta (100 uM) after 3h of incubation. In short, it runs like this:
as §1

Test [6] has as its target Hemoglobin subunit alpha (Homo sapiens) (UniProt P69905). As to the kind of experiment: Percent modification of human hemoglobin alpha (100 uM) after 3h of incubation. An outline of the steps:
as §1

For test [7] the target is unchanged. As to the kind of experiment: Percent modification of alpha-subunit of human hemoglobin (100 uM) after 3h of incubation. In short, it runs like this: as §1

Each structure is given as a SMILES string. “And” between values parts separate entries of the source, which are not always exact repeats. Equal entries are not always repeated.

Sequence of Hemoglobin subunit alpha (Homo sapiens) (P69905 whole entry): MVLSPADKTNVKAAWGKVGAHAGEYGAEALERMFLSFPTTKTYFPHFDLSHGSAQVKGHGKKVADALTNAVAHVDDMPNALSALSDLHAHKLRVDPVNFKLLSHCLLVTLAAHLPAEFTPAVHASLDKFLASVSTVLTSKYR
T1 sequence (P68871 2-147 partner limits assumed): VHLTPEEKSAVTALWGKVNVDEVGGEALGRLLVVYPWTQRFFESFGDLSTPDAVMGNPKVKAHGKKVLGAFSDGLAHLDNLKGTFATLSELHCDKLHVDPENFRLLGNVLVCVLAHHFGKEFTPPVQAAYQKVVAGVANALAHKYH
T1 sequence (P69905 2-142 limits assumed): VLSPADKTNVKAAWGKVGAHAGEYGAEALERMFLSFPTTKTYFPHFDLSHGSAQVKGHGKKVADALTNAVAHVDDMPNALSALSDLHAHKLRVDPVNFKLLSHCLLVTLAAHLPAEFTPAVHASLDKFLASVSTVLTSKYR
Sequence of Hemoglobin subunit beta (Homo sapiens) (P68871 2-147 limits assumed): as the sequence (P68871 2-147 partner limits assumed) above

Consider `CCN(CC)CCCCSC#N`, for which, in test [1], the Co is 15.9 g/dL and 15 g/dL and 15.1 g/dL. Besides, the Csat/Co in test [2] was 1.3 (2×) and 1.27. Moreover, the Csat in test [3] was 20.7 g/dL and 19.1 g/dL and 19.7 g/dL.
In turn, `CN(C)c1ccc(SC#N)cc1` registered a Co in test [1] of 17 g/dL. In test [2], the Csat/Co was 1.07. The compound further yielded a Csat in test [3] of 18.2 g/dL. The Modification was 48% in test [4] and 10% in test [5].
Regarding `CN(C)CCCCCSC#N`, in test [1], the Co is 15.9 g/dL and 15 g/dL and 15.1 g/dL. Further, the Csat/Co in test [2] is 1.34 and 1.35 and 1.37. Further, the Csat in test [3] was 21.3 g/dL and 20.2 g/dL and 20.7 g/dL.
On to `N#CSCCCN1CCCC1=O`, for which the Modification was 0% in test [6] and 24% in test [5].
`CCN(CC)CCCSC#N`: the Co in test [1] was 16.1 g/dL and 16.3 g/dL and 16.2 g/dL. Also, the Csat/Co in test [2] is 1.24 and 1.2 and 1.22. The Csat in test [3] was 19.9 g/dL and 19.6 g/dL and 19.7 g/dL. Also, the results for the Modification in test [6] and in test [5] were 0% and 37%, respectively.
For `N#CCCSC#N`, the Co in test [1] was 16.1 g/dL and 16.3 g/dL and 16.2 g/dL. The Csat/Co in test [2] is 1.08 and 1.1 and 1.09. Moreover, the Csat in test [3] was 17.4 g/dL and 17.8 g/dL and 17.7 g/dL. Moreover, the results for the Modification in test [6] and in test [5] were 10% and 21%, respectively.
Take `COC(CSC#N)OC`: the Co in test [1] is 17 g/dL and 16.2 g/dL and 16.5 g/dL. In addition, the Csat/Co in test [2] was 1.07 (2×) and 1.04. Also, in test [3], the Csat is 18.2 g/dL and 17.4 g/dL and 17.3 g/dL. The Modification in test [6] worked out at 11%; in test [5], 33%.
Turning to `CCN(CC)CCCCCSC#N`, the Co in test [1] is 15.9 g/dL and 15 g/dL and 15.1 g/dL. In addition, the Csat/Co in test [2] was 1.33 and 1.36 and 1.35. The Csat in test [3] is 21.1 g dl-1 and 20.4 g dl-1 (2×).
Consider `N#CSCCCCCO`, for which, in test [1], the Co worked out at 17 g/dL. In addition, the Csat/Co in test [2] is 1.11. Besides, in test [3], the Csat turned out to be 18.8 g/dL.
As to `N#CSCCN1CCCCC1`, in test [1], the Co was 16.8 g/dL and 16.4 g/dL and 16.5 g/dL. Further, the Csat/Co in test [2] is 1.24 (2×) and 1.23. The Csat in test [3] was 20.9 g/dL and 20.1 g/dL and 20.5 g/dL.
Turning to `CCN(CC)CCSC#N`, the Co in test [1] is 17 g/dL and 16.2 g/dL and 16.5 g/dL. For the same compound, the Csat/Co in test [2] was 1.24 and 1.22 (2×). In addition, in test [3], the Csat is 21 g/dL and 19.8 g/dL and 20.1 g/dL.
For `N#CSCCCn1ccnc1`, the Co in test [1] was 17 g/dL and 16.2 g/dL and 16.5 g/dL. Besides, the Csat/Co in test [2] is 1.21 and 1.15 and 1.18. Moreover, the Csat in test [3] is 20.6 g/dL and 18.6 g/dL and 19.6 g/dL. In addition, the Modification in test [6] was 7%; in test [5], 13%.
For `N#CSCCc1c[nH]c2ccccc12`, the figures for the Modification in test [6] and in test [5] were 7% and 24%, respectively.
In test [1], `N#CSc1ccc(CCO)cc1` showed a Co of 17 g/dL. In addition, the Csat/Co in test [2] stood at 1.1. The same compound showed a Csat in test [3] of 18.7 g/dL. In addition, the Modification in test [6] is 72%; in test [4] it was 66%; in test [7], 72%; in test [5], 8% and 9% (2×).
For `N#CSc1ccc(O)cc1`, the Modification turned out to be 51% in test [4] and 8% in test [5].
As for `N#CSc1ccc(CC(=O)O)cc1`, the Modification in test [6] was 42%; in test [5], 13%.
Turning to `CCN(CC)CCNC(=O)c1ccc(SC#N)cc1`, the Modification is 36% and 42% in test [6]; 40% in test [4]; 17% and 16% and 15% in test [5].
With `CN(C)CCCCSC#N`, the Co in test [1] is 15.3 g/dL and 15.6 g/dL and 15.1 g/dL. Moreover, the Csat/Co in test [2] was 1.23 and 1.22 and 1.27. The Csat in test [3] was 18.8 g dl-1 and 19.1 g dl-1 (2×).
In the case of `N#CSc1ccc(C(=O)O)c(O)c1`, the results for the Modification in test [6] and in test [5] were 35% and 3%, respectively.
For the compound `N#CSC1CCC(O)CC1` (stereo not given), the values for the Modification in test [6] and in test [5] were 0% and 18%, respectively.
The matching figures for `N#CSCc1ccncc1`: 6% and 58%.

The record behind these values is ChEMBL document CHEMBL1136727, “Regioselective covalent modification of hemoglobin in search of antisickling agents” (J Med Chem, 2003).
